Source: ChEMBL document CHEMBL5724801, “EUbOPEN Chemogenomics Library - Multiplex” (2024)
Several values for one entry are separate records, joined by “and”; a condition that tells them apart may be missing. Equal entries are not always repeated.

Test system: Fibroblast
Test: Multiplex assay against human fibroblast
Assay type: toxicity, cell-based
Procedure, shortened: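 Per cents of healthy-nucleus cells form the tubulin, mitochondrial-mass and membrane-permeability phenotype values. Live cells were stained at seeding with Hoechst33342, BioTracker Green Microtubule Cytoskeleton Dye, MitoTracker Red and Annexin V Alexa Fluor 680. After compound addition they were imaged on a CQ1 microscope at 37°C and 5% CO2, and CellPathfinder machine-learning gating split them into Hoechst high-intensity objects or normal cells, normal cells into healthy, pyknosed or fragmented nuclei, and pyknosed cells into mitotic or apoptotic.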

[1] = 12 h, 1 µM, compound concentration 1 uM
[2] = 12 h, 10 µM, compound concentration 10 uM
[3] = 24 h, 1 µM, compound concentration 1 uM
[4] = 24 h, 10 µM, compound concentration 10 uM
[5] = 48 h, 1 µM, compound concentration 1 uM
[6] = 48 h, 10 µM, compound concentration 10 uM

## COC(c1ccccc1)(c1ccccc1)[C@H](Oc1nc(C)cc(C)n1)C(=O)O [AMBRISENTAN]
[1]
  Population Apoptotic (%): 68% and 30%
  Population Fragmented Nuclei (%): 13% and 18%
  Population Healthy Nuclei (%): 66% and 56%
  Population Hoechst High Intensity Objects (%): 1% and 4%
  Population Membrane Permeable-Phenotype (%): 0% and 1%
  Population Mitochondria Different-Phenotype (%): 4% and 6%
  Population Mitotic Cells (%): 31% and 69%
  Population Normal (%): 98% and 95%
  Population Pyknosed Nuclei (%): 19% and 25%
  Population Tubulin-Different-Phenotype (%): 29% and 37%
  Total Cell Count: 97 and 163
[2]
  Population Apoptotic (%): 56% and 33%
  Population Healthy Nuclei (%): 70% and 25%
  Population Hoechst High Intensity Objects (%): 5% and 4%
  Population Membrane Permeable-Phenotype (%): 0% and 5%
  Population Mitochondria Different-Phenotype (%): 11% and 0%
  Population Mitotic Cells (%): 43% and 66%
  Population Normal (%): 94% and 95%
  Population Pyknosed Nuclei (%): 21% and 34%
  Population Tubulin-Different-Phenotype (%): 25% and 35%
  Total Cell Count: 145 and 82
[3]
  Population Apoptotic (%): 62% and 34%
  Population Fragmented Nuclei (%): 15% and 14%
  Population Healthy Nuclei (%): 67% and 62%
  Population Hoechst High Intensity Objects (%): 2% and 5%
  Population Membrane Permeable-Phenotype (%): 0% and 3%
  Population Mitochondria Different-Phenotype (%): 4% and 3%
  Population Mitotic Cells (%): 37% and 65%
  Population Normal (%): 97% and 94%
  Population Pyknosed Nuclei (%): 17% and 23%
  Population Tubulin-Different-Phenotype (%): 38%
  Total Cell Count: 95 and 158
[4]
  Population Apoptotic (%): 69% and 27%
  Population Healthy Nuclei (%): 68% and 27%
  Population Hoechst High Intensity Objects (%): 7% and 5%
  Population Membrane Permeable-Phenotype (%): 0% and 5%
  Population Mitochondria Different-Phenotype (%): 11% and 10%
  Population Mitotic Cells (%): 30% and 72%
  Population Normal (%): 92% and 94%
  Population Pyknosed Nuclei (%): 18% and 26%
  Population Tubulin-Different-Phenotype (%): 29% and 36%
  Total Cell Count: 149 and 73
[5]
  Population Apoptotic (%): 60% and 61%
  Population Fragmented Nuclei (%): 19% and 24%
  Population Healthy Nuclei (%): 64% and 54%
  Population Hoechst High Intensity Objects (%): 4% and 0%
  Population Membrane Permeable-Phenotype (%): 1% and 4%
  Population Mitochondria Different-Phenotype (%): 5% and 10%
  Population Mitotic Cells (%): 40% and 38%
  Population Normal (%): 95% and 99%
  Population Pyknosed Nuclei (%): 16% and 20%
  Population Tubulin-Different-Phenotype (%): 28% and 42%
  Total Cell Count: 93 and 154
[6]
  Population Apoptotic (%): 61% and 71%
  Population Healthy Nuclei (%): 71% and 31%
  Population Hoechst High Intensity Objects (%): 7% and 3%
  Population Membrane Permeable-Phenotype (%): 1% and 0%
  Population Mitochondria Different-Phenotype (%): 10% and 0%
  Population Mitotic Cells (%): 38% and 28%
  Population Normal (%): 92% and 96%
  Population Pyknosed Nuclei (%): 13% and 18%
  Population Tubulin-Different-Phenotype (%): 34% and 62%
  Total Cell Count: 145 and 79

## O=C(Nc1c[nH]nc1-c1nc2cc(CN3CCOCC3)ccc2[nH]1)NC1CC1 [AT-9283]
[1]
  Population Apoptotic (%): 20% and 16.13%
  Population Fragmented Nuclei (%): 9.94% and 5.09%
  Population Healthy Nuclei (%): 62.43% and 80.56%
  Population Hoechst High Intensity Objects (%): 0%
  Population Membrane Permeable-Phenotype (%): 3.54% and 0.57%
  Population Mitochondria Different-Phenotype (%): 14.16% and 13.22%
  Population Mitotic Cells (%): 80% and 83.87%
  Population Normal (%): 100%
  Population Pyknosed Nuclei (%): 27.62% and 14.35%
  Population Tubulin-Different-Phenotype (%): 24.78% and 24.71%
  Total Cell Count: 181 and 216
[2]
  Population Apoptotic (%): 30% and 36.21%
  Population Fragmented Nuclei (%): 25% and 12.87%
  Population Healthy Nuclei (%): 54.59% and 65.81%
  Population Hoechst High Intensity Objects (%): 0%
  Population Membrane Permeable-Phenotype (%): 19.63% and 13.41%
  Population Mitochondria Different-Phenotype (%): 14.02% and 18.44%
  Population Mitotic Cells (%): 70% and 63.79%
  Population Normal (%): 100%
  Population Pyknosed Nuclei (%): 20.41% and 21.32%
  Population Tubulin-Different-Phenotype (%): 36.45% and 41.34%
  Total Cell Count: 196 and 272
[3]
  Population Apoptotic (%): 8.33% and 17.86%
  Population Fragmented Nuclei (%): 12.64% and 5.88%
  Population Healthy Nuclei (%): 67.58% and 68.78%
  Population Hoechst High Intensity Objects (%): 0%
  Population Membrane Permeable-Phenotype (%): 6.5% and 2.63%
  Population Mitochondria Different-Phenotype (%): 13.01% and 9.87%
  Population Mitotic Cells (%): 91.67% and 82.14%
  Population Normal (%): 100%
  Population Pyknosed Nuclei (%): 19.78% and 25.34%
  Population Tubulin-Different-Phenotype (%): 28.46% and 22.37%
  Total Cell Count: 182 and 221
[4]
  Population Apoptotic (%): 38.98% and 73.44%
  Population Fragmented Nuclei (%): 21.08% and 15.35%
  Population Healthy Nuclei (%): 43.37% and 56.58%
  Population Hoechst High Intensity Objects (%): 0%
  Population Membrane Permeable-Phenotype (%): 23.61% and 16.28%
  Population Mitochondria Different-Phenotype (%): 16.67% and 18.6%
  Population Mitotic Cells (%): 61.02% and 26.56%
  Population Normal (%): 100%
  Population Pyknosed Nuclei (%): 35.54% and 28.07%
  Population Tubulin-Different-Phenotype (%): 38.89% and 57.36%
  Total Cell Count: 166 and 228
[5]
  Population Apoptotic (%): 41.3% and 71.67%
  Population Fragmented Nuclei (%): 16.56% and 16.58%
  Population Healthy Nuclei (%): 54.14% and 51.34%
  Population Hoechst High Intensity Objects (%): 0%
  Population Membrane Permeable-Phenotype (%): 3.53% and 9.38%
  Population Mitochondria Different-Phenotype (%): 11.76% and 7.29%
  Population Mitotic Cells (%): 58.7% and 28.33%
  Population Normal (%): 100%
  Population Pyknosed Nuclei (%): 29.3% and 32.09%
  Population Tubulin-Different-Phenotype (%): 23.53% and 35.42%
  Total Cell Count: 157 and 187
[6]
  Population Apoptotic (%): 43.48% and 91.01%
  Population Fragmented Nuclei (%): 26.71% and 24.14%
  Population Healthy Nuclei (%): 44.72% and 32.02%
  Population Hoechst High Intensity Objects (%): 0%
  Population Membrane Permeable-Phenotype (%): 12.5% and 29.23%
  Population Mitochondria Different-Phenotype (%): 18.06% and 23.08%
  Population Normal (%): 100%
  Population Pyknosed Nuclei (%): 28.57% and 43.84%
  Population Tubulin-Different-Phenotype (%): 27.78% and 72.31%
  Total Cell Count: 161 and 203

## CC(C)C[C@H](CO)Nc1nc(S[C@@H](C)c2ccccc2)nc2nc(N)sc12 [AZD-8797]
[1]
  Population Apoptotic (%): 25% and 31%
  Population Fragmented Nuclei (%): 23% and 22%
  Population Healthy Nuclei (%): 62% and 55%
  Population Hoechst High Intensity Objects (%): 1% and 4%
  Population Mitochondria Different-Phenotype (%): 3% and 6%
  Population Mitotic Cells (%): 75% and 68%
  Population Normal (%): 98% and 95%
  Population Pyknosed Nuclei (%): 13% and 21%
  Population Tubulin-Different-Phenotype (%): 23% and 46%
  Total Cell Count: 146 and 92
[2]
  Population Apoptotic (%): 38% and 36%
  Population Fragmented Nuclei (%): 18% and 36%
  Population Healthy Nuclei (%): 64% and 41%
  Population Hoechst High Intensity Objects (%): 3% and 5%
  Population Membrane Permeable-Phenotype (%): 0% and 10%
  Population Mitotic Cells (%): 61% and 64%
  Population Normal (%): 96% and 94%
  Population Pyknosed Nuclei (%): 17% and 21%
  Population Tubulin-Different-Phenotype (%): 46% and 66%
  Total Cell Count: 156 and 122
[3]
  Population Apoptotic (%): 44% and 31%
  Population Fragmented Nuclei (%): 15% and 29%
  Population Healthy Nuclei (%): 69% and 54%
  Population Hoechst High Intensity Objects (%): 1% and 0%
  Population Mitochondria Different-Phenotype (%): 1% and 3%
  Population Mitotic Cells (%): 55% and 68%
  Population Normal (%): 98% and 99%
  Population Pyknosed Nuclei (%): 14% and 15%
  Population Tubulin-Different-Phenotype (%): 24% and 46%
  Total Cell Count: 124 and 103
[4]
  Population Apoptotic (%): 57% and 33%
  Population Fragmented Nuclei (%): 21% and 42%
  Population Healthy Nuclei (%): 66% and 38%
  Population Hoechst High Intensity Objects (%): 1% and 2%
  Population Membrane Permeable-Phenotype (%): 0% and 8%
  Population Mitochondria Different-Phenotype (%): 15% and 25%
  Population Mitotic Cells (%): 42% and 66%
  Population Normal (%): 98% and 97%
  Population Pyknosed Nuclei (%): 12% and 19%
  Population Tubulin-Different-Phenotype (%): 38% and 85%
  Total Cell Count: 168 and 126
[5]
  Population Apoptotic (%): 50% and 47%
  Population Fragmented Nuclei (%): 25% and 30%
  Population Healthy Nuclei (%): 60% and 48%
  Population Hoechst High Intensity Objects (%): 1% and 4%
  Population Membrane Permeable-Phenotype (%): 1% and 4%
  Population Mitochondria Different-Phenotype (%): 1% and 4%
  Population Mitotic Cells (%): 50% and 52%
  Population Normal (%): 98% and 95%
  Population Pyknosed Nuclei (%): 13% and 20%
  Total Cell Count: 135 and 95
[6]
  Population Apoptotic (%): 60% and 35%
  Population Fragmented Nuclei (%): 25% and 45%
  Population Healthy Nuclei (%): 65% and 40%
  Population Hoechst High Intensity Objects (%): 2% and 1%
  Population Membrane Permeable-Phenotype (%): 0% and 12%
  Population Mitochondria Different-Phenotype (%): 13% and 18%
  Population Mitotic Cells (%): 40% and 64%
  Population Normal (%): 97% and 98%
  Population Pyknosed Nuclei (%): 9% and 14%
  Population Tubulin-Different-Phenotype (%): 35% and 89%
  Total Cell Count: 168 and 121
